Data as given in ChEMBL document CHEMBL1141166, “2-[(Carboxymethyl)sulfanyl]-4-oxo-4-arylbutanoic acids selectively suppressed proliferation of neoplastic human HeLa cells. A SAR/QSAR study” (J Med Chem, 2005).

What was measured:
[1] = Partition coefficient (logP); assay type: physicochemical; conditions: octanol/water
Summary of the method: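 Calculated rather than measured: log P (n-octanol/water) estimated by Crippen's fragmentation method.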

HeLa [2] = experiment: Inhibitory concentration inducing 50% decrease in HeLa cell survival; assay type: functional, cell-based; conditions: Homo sapiens
Summary of the method: (§1)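 HeLa cells seeded at 2000/well and left 20 h, then exposed to five concentrations (final 3.12 to 50 or 100 μM/L, diluted from a 10 mM/L DMSO stock) in triplicate for 72 h. Medium was RPMI 1640 without phenol red with 10% FBS and 25 mM HEPES, pH 7.2. Survival by MTT: 4 h at 37 °C, SDS lysis, A570. Blank was subtracted and values taken as % of untreated control. IC50 is the concentration giving 50% survival loss.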

HeLa [3] = experiment: Observed concentration that required to induce 50% decrease in HeLa cell survival; assay type: functional, cell-based; conditions: Homo sapiens, read-out: Log 1/IC50 (converted); summary of the method: as §1
PBMC (Homo sapiens) [4] = experiment: Selectivity index that required to induce 50% decrease in PBMC (healthy human's peripheral blood cells) cells survival
PBMC+PHA (Homo sapiens) [5] = experiment: Selectivity index that required to induce 50% decrease in PBMC+PHA (healthy human's peripheral blood cells) cells survival
PBMC (Homo sapiens) [6] = experiment: Inhibitory concentration that required to Induced a 50% decrease in PBMC (healthy human's peripheral blood cells) cells survival
PBMC+PHA (Homo sapiens) [7] = experiment: Inhibitory concentration that required to Induced a 50% decrease in PBMC+PHA (healthy human's peripheral blood cells) cells survival
PBMC (Homo sapiens) [8] = experiment: Inhibitory concentration that required to induce 50% decrease in PBMC (healthy human's peripheral blood cells) cells survival
PBMC+PHA (Homo sapiens) [9] = experiment: Inhibitory concentration that required to induce 50% decrease in PBMC+PHA (healthy human's peripheral blood cells) cells survival
PBMC+PHA (Homo sapiens) [10] = experiment: Inhibitory concentration that required to induced a 50% decrease in PBMC+PHA (healthy human's peripheral blood cells) cells survival

Compound	logP [1]	IC50 (HeLa [2]) [µM]	IC50 (HeLa [3]) [µM]	Si (PBMC (Homo sapiens) [4])	Si (PBMC+PHA (Homo sapiens) [5])	IC50 (PBMC (Homo sapiens) [6]) [µM]	IC50 (PBMC+PHA (Homo sapiens) [7]) [µM]	IC50 (PBMC (Homo sapiens) [8]) [µM]	IC50 (PBMC+PHA (Homo sapiens) [9]) [µM]	IC50 (PBMC+PHA (Homo sapiens) [10]) [µM]
CC(C)c1cc(C(C)C)c(C(=O)CC(SCC(=O)O)C(=O)O)c(C(C)C)c1 (stereo not drawn)	4.41	1.66	1.66	2	2.58	3.32	4.78			
O=C(O)CSC(CC(=O)c1ccc(Cl)cc1)C(=O)O (stereo not drawn)	1.27	17.2	17.3							
CCCCc1ccc(C(=O)CC(SCC(=O)O)C(=O)O)cc1 (stereo not drawn)	2.45	1.92	1.91							
O=C(O)CSC(CC(=O)c1ccccc1)C(=O)O (stereo not drawn)	0.71	15	15							
O=C(O)CSC(CC(=O)c1ccc(F)cc1)C(=O)O (stereo not drawn)	0.87	20.7	20.7							
CCc1cc(CC)c(C(=O)CC(SCC(=O)O)C(=O)O)c(CC)c1 (stereo not drawn)	3.42	0.88	0.879	21.56	22.63	19	19.9			
O=C(O)CSC(CC(=O)c1ccc(Br)cc1)C(=O)O (stereo not drawn)	1.54	9.5	9.51							
CCCCCCCCCCCCc1ccc(C(=O)CC(SCC(=O)O)C(=O)O)cc1 (stereo not drawn)	5.79	1.71	1.71							
O=C(O)CS [THIOGLYCOLIC ACID]		> 200						> 200	> 200	

Now from value to molecule, other results behind:

logP [1]	Compound	IC50 (HeLa [2]) [µM]	IC50 (HeLa [3]) [µM]	Si (PBMC (Homo sapiens) [4])	Si (PBMC+PHA (Homo sapiens) [5])	IC50 (PBMC (Homo sapiens) [6]) [µM]	IC50 (PBMC+PHA (Homo sapiens) [7]) [µM]	IC50 (PBMC (Homo sapiens) [8]) [µM]	IC50 (PBMC+PHA (Homo sapiens) [9]) [µM]	IC50 (PBMC+PHA (Homo sapiens) [10]) [µM]
3.18	CC(C)c1ccc(C(C)C)c(C(=O)CC(SCC(=O)O)C(=O)O)c1 (stereo not drawn)	0.644	0.644	20.65	24.33			13.3	15.7	
1.75	Cc1ccc(C(=O)CC(SCC(=O)O)C(=O)O)c(Cl)c1 (stereo not drawn)	4.73	4.73							
2.41	CC(C)(C)c1ccc(C(=O)CC(SCC(=O)O)C(=O)O)cc1 (stereo not drawn)	1.39	1.39							
1.2	Cc1ccc(C(=O)CC(SCC(=O)O)C(=O)O)cc1 (stereo not drawn)	17.3	17.3							
1.68	Cc1ccc(C)c(C(=O)CC(SCC(=O)O)C(=O)O)c1 (stereo not drawn)	2.68	2.68							
1.68	Cc1ccc(C(=O)CC(SCC(=O)O)C(=O)O)c(C)c1 (stereo not drawn)	3.83	3.83							
3.18	CC(C)c1ccc(C(=O)CC(SCC(=O)O)C(=O)O)c(C(C)C)c1 (stereo not drawn)	1.1	1.1	6.17	6.49			6.79		7.14
1.68	Cc1ccc(C(=O)CC(SCC(=O)O)C(=O)O)cc1C (stereo not drawn)	3.81	3.81							
1.94	CC(C)c1ccc(C(=O)CC(SCC(=O)O)C(=O)O)cc1 (stereo not drawn)	3.33	3.33							
0.33	COc1ccc(C(=O)CC(SCC(=O)O)C(=O)O)c(OC)c1OC (stereo not drawn)	29.5	29.5							
4.12	CC(C)(C)c1ccc(C(C)(C)C)c(C(=O)CC(SCC(=O)O)C(=O)O)c1 (stereo not drawn)	4.36	4.36	10	8.5		37.1	43.7		
1.61	CCc1ccc(C(=O)CC(SCC(=O)O)C(=O)O)cc1 (stereo not drawn)	4.79	4.79							
